Test results as given in ChEMBL document CHEMBL1133013, “Structure-activity relationships and pharmacokinetic analysis for a series of potent, systemically available biphenylsulfonamide matrix metalloproteinase inhibitors” (J Med Chem, 2000).

Columns and labels:
[1] = Concentration in rat plasma 24 hours after single 5 mg/kg oral cassette gavage dose; format: ADME, organism-based; design: dose 5 mg/kg, route oral; conditions: read-out: C24
Collagenase 3 = Collagenase 3 (Homo sapiens, UniProt P45452)
Stromelysin-1 = Stromelysin-1 (Homo sapiens, UniProt P08254); experiment: In vitro inhibition of recombinant human matrix metalloprotease-3 (MMP-3)
Matrilysin = molecular target: T1, Matrilysin (Homo sapiens, UniProt P09237); experiment: In vitro inhibition of matrix metalloprotease-7 (MMP-7)
T1 sequence (P09237 whole entry): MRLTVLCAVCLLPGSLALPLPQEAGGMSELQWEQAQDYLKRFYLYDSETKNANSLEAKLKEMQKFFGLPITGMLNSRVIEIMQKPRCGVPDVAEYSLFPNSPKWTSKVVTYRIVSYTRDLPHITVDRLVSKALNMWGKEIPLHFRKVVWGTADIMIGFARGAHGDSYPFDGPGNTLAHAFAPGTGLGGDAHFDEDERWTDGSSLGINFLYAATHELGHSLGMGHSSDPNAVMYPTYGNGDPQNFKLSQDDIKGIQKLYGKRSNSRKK

[2] = Cmax in rat plasma after single 5 mg/kg oral cassette gavage dose; format: ADME, organism-based; design: dose 5 mg/kg, route oral
How it was run: (§1)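 Cassette of 5–7 compounds given together as one oral gavage, 5 mg/kg per compound, methyl cellulose suspension, 3 fasted male Wistar rats (80-90 days old). Heparinized plasma taken by jugular cannula predose to 48 h. LC-MS/MS with LLOQ 10 ng/mL. Noncompartmental analysis of individual rats: Cmax/tmax as observed, t1/2 = 0.693/λz, trapezoidal AUC(0-tldc) extrapolated to infinity.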

[3] = Pharmacokinetic parameters in rats following a single 5 mg/kg oral cassette gavage dose; format: ADME, organism-based; design: dose 5 mg/kg, route oral; conditions: rat, in vivo, read-out: AUC 0-infinity; how it was run: as §1
[4] = Time to maximal concentration (tmax) in rats following a single 5 mg/kg oral cassette gavage dose; format: ADME, organism-based; design: dose 5 mg/kg, route oral; conditions: rat, in vivo; how it was run: as §1
Interstitial collagenase = molecular target: T2, Interstitial collagenase (Homo sapiens, UniProt P03956); experiment: In vitro inhibition of human recombinant matrix metalloprotease-1 (MMP-1)
T2 sequence (P03956 whole entry): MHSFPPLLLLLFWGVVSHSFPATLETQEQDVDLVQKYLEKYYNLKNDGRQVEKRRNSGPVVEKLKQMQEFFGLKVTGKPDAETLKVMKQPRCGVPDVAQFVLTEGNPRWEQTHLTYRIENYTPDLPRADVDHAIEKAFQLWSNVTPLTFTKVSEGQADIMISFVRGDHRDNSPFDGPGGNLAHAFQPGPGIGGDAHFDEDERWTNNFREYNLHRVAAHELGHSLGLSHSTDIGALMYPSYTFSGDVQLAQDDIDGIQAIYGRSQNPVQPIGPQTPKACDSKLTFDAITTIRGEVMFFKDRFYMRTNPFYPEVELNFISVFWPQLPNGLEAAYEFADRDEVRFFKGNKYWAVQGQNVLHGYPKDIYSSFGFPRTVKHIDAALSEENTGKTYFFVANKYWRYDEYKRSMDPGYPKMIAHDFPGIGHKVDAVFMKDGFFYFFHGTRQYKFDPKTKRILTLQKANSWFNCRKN

[5] = AUC in rats following a single 5 mg/kg oral cassette gavage dose; format: ADME, organism-based; design: dose 5 mg/kg, route oral; conditions: rat, plasma, read-out: AUC 0-tldc; how it was run: as §1
[6] = molecular target: 72 kDa type IV collagenase (Homo sapiens, UniProt P08253); experiment: In vitro inhibition of matrix metalloprotease-2 (MMP-2)
[7] = Half life (t1/2) in rats following a single 5 mg/kg oral cassette gavage dose; format: ADME, organism-based; design: dose 5 mg/kg, route oral; conditions: rat, in vivo; how it was run: as §1
[8] = molecular target: Matrix metalloproteinase-9 (Homo sapiens, UniProt P14780); experiment: In vitro inhibition of matrix metalloprotease-9 (MMP-9)
Sequence of Matrix metalloproteinase-9 (P14780 whole entry): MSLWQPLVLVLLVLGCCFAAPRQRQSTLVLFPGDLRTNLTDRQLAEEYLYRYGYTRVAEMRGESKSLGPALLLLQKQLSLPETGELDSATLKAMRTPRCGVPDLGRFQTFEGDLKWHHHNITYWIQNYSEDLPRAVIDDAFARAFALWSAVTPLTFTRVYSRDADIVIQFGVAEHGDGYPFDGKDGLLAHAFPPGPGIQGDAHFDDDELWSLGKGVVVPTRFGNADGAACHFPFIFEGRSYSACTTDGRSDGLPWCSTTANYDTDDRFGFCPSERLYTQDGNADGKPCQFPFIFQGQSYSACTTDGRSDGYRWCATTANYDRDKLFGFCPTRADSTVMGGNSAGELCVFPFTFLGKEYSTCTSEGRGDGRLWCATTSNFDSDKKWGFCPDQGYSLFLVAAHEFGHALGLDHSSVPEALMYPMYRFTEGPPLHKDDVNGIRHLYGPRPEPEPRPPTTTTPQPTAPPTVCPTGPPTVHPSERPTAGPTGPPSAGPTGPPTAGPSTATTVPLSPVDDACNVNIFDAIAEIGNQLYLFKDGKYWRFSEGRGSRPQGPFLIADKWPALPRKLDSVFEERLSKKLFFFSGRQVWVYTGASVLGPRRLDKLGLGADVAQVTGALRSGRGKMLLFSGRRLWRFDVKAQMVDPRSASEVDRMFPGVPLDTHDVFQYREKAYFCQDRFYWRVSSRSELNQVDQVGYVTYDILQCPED

Sequence of 72 kDa type IV collagenase (P08253 whole entry): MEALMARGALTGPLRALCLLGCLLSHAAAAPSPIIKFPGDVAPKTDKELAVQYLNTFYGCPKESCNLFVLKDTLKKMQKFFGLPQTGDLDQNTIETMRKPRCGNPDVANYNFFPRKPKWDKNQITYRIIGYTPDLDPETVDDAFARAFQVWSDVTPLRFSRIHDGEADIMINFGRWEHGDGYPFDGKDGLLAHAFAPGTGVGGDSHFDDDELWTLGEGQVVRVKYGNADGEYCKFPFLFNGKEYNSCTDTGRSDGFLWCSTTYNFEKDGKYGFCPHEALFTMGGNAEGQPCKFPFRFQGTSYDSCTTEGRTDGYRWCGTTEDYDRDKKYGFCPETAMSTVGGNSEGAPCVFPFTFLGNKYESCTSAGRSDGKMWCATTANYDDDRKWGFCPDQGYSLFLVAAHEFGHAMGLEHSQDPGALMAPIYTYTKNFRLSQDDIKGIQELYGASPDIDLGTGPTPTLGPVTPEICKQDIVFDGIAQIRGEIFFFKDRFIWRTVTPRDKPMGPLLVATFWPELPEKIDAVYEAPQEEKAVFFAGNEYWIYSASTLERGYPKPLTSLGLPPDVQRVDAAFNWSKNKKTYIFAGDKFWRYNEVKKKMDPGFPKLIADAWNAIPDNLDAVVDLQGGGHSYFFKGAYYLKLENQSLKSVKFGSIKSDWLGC
Sequence of Stromelysin-1 (P08254 whole entry): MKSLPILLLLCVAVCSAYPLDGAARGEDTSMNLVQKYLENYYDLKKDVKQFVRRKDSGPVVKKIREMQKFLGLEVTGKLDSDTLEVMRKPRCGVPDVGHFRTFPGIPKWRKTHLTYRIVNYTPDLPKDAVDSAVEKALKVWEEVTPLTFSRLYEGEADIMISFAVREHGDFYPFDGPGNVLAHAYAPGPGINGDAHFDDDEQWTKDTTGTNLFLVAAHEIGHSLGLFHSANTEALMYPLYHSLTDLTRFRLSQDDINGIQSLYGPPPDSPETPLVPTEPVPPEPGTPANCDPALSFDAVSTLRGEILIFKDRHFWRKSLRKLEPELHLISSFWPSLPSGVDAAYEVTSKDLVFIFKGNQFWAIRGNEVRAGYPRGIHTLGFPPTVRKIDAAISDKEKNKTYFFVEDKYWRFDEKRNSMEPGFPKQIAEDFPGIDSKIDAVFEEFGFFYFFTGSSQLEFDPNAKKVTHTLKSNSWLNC

| SMILES | concentration at 24 h [1] [ng/mL] | IC50 (Collagenase 3) [nM] | IC50 (Stromelysin-1) [nM] | IC50 (Matrilysin) [nM] | Cmax [2] [ng/mL] | AUC [3] [µg·h/mL] | Tmax [4] [h] | IC50 (Interstitial collagenase) [nM] | AUC [5] [µg·h/mL] | IC50 [6] [nM] | half-life [7] [h] | IC50 [8] [nM] |
| --- | --- | --- | --- | --- | --- | --- | --- | --- | --- | --- | --- | --- |
| CC(C)[C@@H](NS(=O)(=O)c1ccc(-c2ccc(C#N)cc2)cc1)C(=O)O | 4490 | 53 | 5 | 19000 | 12200 | 277 | 1.33 | 14000 | 256 | 7 | 12.8 | 3800 |
| CC(C)[C@@H](NS(=O)(=O)c1ccc(-c2ccc(Br)cc2)cc1)C(=O)NO | 10 | 2 | 5 | 140 | 5930 | 5.86 | 0.33 | 110 | 5.73 | 1 | 6.78 | 18 |
| CC(C)[C@H](NS(=O)(=O)c1ccc(-c2ccc(C#N)cc2)cc1)C(=O)O | 5480 | 37 | 6 | 7000 | 17100 | 363 | 2.67 | 18000 | 289 | 33 | 12.5 | 59000 |
| CC(C)[C@H](NS(=O)(=O)c1ccc(-c2ccc(Br)cc2F)cc1)C(=O)O | 21300 | 7 | 16 | 2100 | 28500 | 4040 | 1.88 | 3600 | 1360 | 5 | 117 | 4900 |
